Assay results published in ChEMBL document CHEMBL4373711, “Development of 3,5-Dinitrophenyl-Containing 1,2,4-Triazoles and Their Trifluoromethyl Analogues as Highly Efficient Antitubercular Agents Inhibiting Decaprenylphosphoryl-β-d-ribofuranose 2'-Oxidase” (J Med Chem, 2019).
In brackets after ≈: the same amount, converted by molar mass. Activity calls are given as the source filed them. The rule behind the calls is not given here.

Columns and labels:
[1] = tested on: Mycobacterium tuberculosis; experiment: Antimycobacterial activity against XDR Mycobacterium tuberculosis Praha 131 after 14 days; format: functional; details: for MIC99: Praha 131, 336 h
Method in brief: (§1)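 M. tuberculosis strains (H37Rv and clinical MDR/XDR isolates) tested by microdilution in Šula's semisynthetic medium. Compounds were dissolved in DMSO and tested at 32 to 0.03 µM in twofold steps. Inoculum was a 1.0 McFarland suspension diluted 10-3. Plates were incubated at 37 °C and read at 14 and 21 days.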

Mycobacterium avium [2] = experiment: Antimycobacterial activity against Mycobacterium avium CNCTC My 330/88 after 14 days; format: functional; details: CNCTC My 330/88, 336 h
Method in brief: (§2)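 M. avium was tested by microdilution in Šula's semisynthetic medium, with compounds dissolved in DMSO and serially diluted from 1000 down to 1. Inoculum was a 1.0 McFarland suspension diluted 10-5. Plates were incubated at 37 °C and read at 14 and 21 days. […] Isoniazid and rifampicin served as standards.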

[3] = tested on: Mycobacterium tuberculosis; experiment: Antimycobacterial activity against XDR Mycobacterium tuberculosis Praha 131 after 21 days; format: functional; details: Praha 131, 504 h; method in brief: as §1
Mycobacterium kansasii [4] = experiment: Antimycobacterial activity against Mycobacterium kansasii 6509/96 after 7 days; format: functional; details: 6509/96, 168 h
Method in brief: (§3)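 Microdilution in Šula's semisynthetic medium; compounds in DMSO at 32–0.03 µM. Inoculum from 1.0 McFarland suspension diluted 10-4. […] Isoniazid and rifampicin as reference drugs.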

[5] = tested on: Mycobacterium tuberculosis; experiment: Antimycobacterial activity against Mycobacterium tuberculosis H37Rv CNCTC My 331/88 after 21 days; format: functional; details: H37Rv CNCTC My 331/88, 504 h; method in brief: as §1
Mycobacterium kansasii [6] = experiment: Antimycobacterial activity against Mycobacterium kansasii 6509/96 after 21 days; format: functional; details: 6509/96, 504 h; method in brief: as §3
Mycobacterium kansasii [7] = experiment: Antimycobacterial activity against Mycobacterium kansasii 6509/96 after 14 days; format: functional; details: 6509/96, 336 h; method in brief: as §3
Mycobacterium kansasii [8] = experiment: Antimycobacterial activity against Mycobacterium kansasii CNCTC My 235/80 after 7 days; format: functional; details: CNCTC My 235/80, 168 h; method in brief: as §3
Mycobacterium avium [9] = experiment: Antimycobacterial activity against Mycobacterium avium CNCTC My 330/88 after 21 days; format: functional; details: CNCTC My 330/88, 504 h; method in brief: as §2
HepG2 = experiment: Cytotoxicity against human HepG2 cells assessed as reduction in cell viability after 48 hrs by CellTiter 96 aqueous one solution assay; format: cell-based; details: HepG2, 48 h
[10] = Cytotoxicity against human HepG2 cells assessed as cell viability at 30 uM after 48 hrs by CellTiter 96 aqueous one solution assay relative to control; format: cell-based; details: read-out: Activity
Method in brief: (§4)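 HepG2 (DMEM, 10% FBS, 1 mM pyruvate) or A431 (DMEM, 10% FBS) seeded 10,000 cells/well, 24 h at 37 °C, 5% CO2, then 30 µM compound for 48 h. MTS reagent 60 min, absorbance 490 nm, background subtracted; 0.1% DMSO vehicle = 100%, 10% SDS = 0% viability.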

[11] = Cytotoxicity against human A431 cells assessed as cell viability at 30 uM after 48 hrs by CellTiter 96 aqueous one solution assay relative to control; format: cell-based, A-431; details: read-out: Activity; method in brief: as §4
Mycobacterium kansasii [12] = experiment: Antimycobacterial activity against Mycobacterium kansasii CNCTC My 235/80 after 21 days; format: functional; details: CNCTC My 235/80, 504 h; method in brief: as §3
A-431 = experiment: Cytotoxicity against human A431 cells assessed as reduction in cell viability after 48 hrs by CellTiter 96 aqueous one solution assay; format: cell-based; details: A-431, 48 h
Mycobacterium kansasii [13] = experiment: Antimycobacterial activity against Mycobacterium kansasii CNCTC My 235/80 after 14 days; format: functional; details: CNCTC My 235/80, 336 h; method in brief: as §3
[14] = tested on: Mycobacterium tuberculosis; experiment: Antimycobacterial activity against Mycobacterium tuberculosis H37Rv CNCTC My 331/88 after 14 days; format: functional; details: H37Rv CNCTC My 331/88, 336 h; method in brief: as §1
Lichtheimia corymbifera = experiment: Antifungal activity against Lichtheimia corymbifera CCM 8077 at highest concentration measured after 24 to 48 hrs by alamar blue dye based broth microdilution assay; format: functional, organism-based
Staphylococcus aureus [15] = experiment: Antibacterial activity against methicillin-resistant Staphylococcus aureus subsp. aureus ATCC 43300 CCM 4750 at highest concentration measured after 24 to 48 hrs by alamar blue dye based broth microdilution assay; format: functional, organism-based
Candida albicans = experiment: Antifungal activity against Candida albicans ATCC 24433 CCM 8320 at highest concentration measured after 24 to 48 hrs by alamar blue dye based broth microdilution assay; format: functional, organism-based
Escherichia coli = experiment: Antibacterial activity against Escherichia coli ATCC 25922 CCM 3954 at highest concentration measured after 24 to 48 hrs by alamar blue dye based broth microdilution assay; format: functional, organism-based
Aspergillus flavus = experiment: Antifungal activity against Aspergillus flavus CCM 8363 at highest concentration measured after 24 to 48 hrs by alamar blue dye based broth microdilution assay; format: functional, organism-based
Staphylococcus aureus [16] = experiment: Antibacterial activity against Staphylococcus aureus subsp. aureus ATCC 29213 CCM 4223 at highest concentration measured after 24 to 48 hrs by alamar blue dye based broth microdilution assay; format: functional, organism-based
Enterococcus faecalis = experiment: Antibacterial activity against Enterococcus faecalis ATCC 29212 CCM 4224 at highest concentration measured after 24 to 48 hrs by alamar blue dye based broth microdilution assay; format: functional, organism-based
Candida tropicalis = experiment: Antifungal activity against Candida tropicalis ATCC 750 CCM 8264 at highest concentration measured after 24 to 48 hrs by alamar blue dye based broth microdilution assay; format: functional, organism-based
Candida parapsilosis = experiment: Antifungal activity against Candida parapsilosis ATCC 22019 CCM 8260 at highest concentration measured after 24 to 48 hrs by alamar blue dye based broth microdilution assay; format: functional, organism-based
Pseudomonas aeruginosa = experiment: Antibacterial activity against Pseudomonas aeruginosa ATCC 27853 CCM 3955 at highest concentration measured after 24 to 48 hrs by alamar blue dye based broth microdilution assay; format: functional, organism-based
Serratia marcescens = experiment: Antibacterial activity against Serratia marcescens at highest concentration measured after 24 to 48 hrs by alamar blue dye based broth microdilution assay; format: functional, organism-based
[17] = tested on: Trichophyton interdigitale; experiment: Antifungal activity against Trichophyton interdigitale ATCC 9533 CCM 8377 at highest concentration measured after 72 to 120 hrs by alamar blue dye based broth microdilution assay; format: functional
Pichia kudriavzevii = experiment: Antifungal activity against Candida krusei ATCC 6258 CCM8271 at highest concentration measured after 24 to 48 hrs by alamar blue dye based broth microdilution assay; format: functional, organism-based
[18] = tested on: Staphylococcus epidermidis; experiment: Antibacterial activity against Staphylococcus epidermidis at highest concentration measured after 24 to 48 hrs by alamar blue dye based broth microdilution assay; format: functional, organism-based
Klebsiella pneumoniae = experiment: Antibacterial activity against Klebsiella pneumoniae at highest concentration measured after 24 to 48 hrs by alamar blue dye based broth microdilution assay; format: functional, organism-based
Aspergillus fumigatus = experiment: Antifungal activity against Aspergillus fumigatus ATCC 204305 at highest concentration measured after 24 to 48 hrs by alamar blue dye based broth microdilution assay; format: functional, organism-based

GENTAMICIN
MIC>99 [1]: > 8 µM

O=[N+]([O-])c1cc(CSc2nnc(C3CCCCC3)n2Cc2ccccc2)cc(C(F)(F)F)c1
MIC99 (Mycobacterium avium [2]): 250 µM (≈ 119 µg/mL)
MIC99 [3]: 16 µM (≈ 7.62 µg/mL)
MIC99 (Mycobacterium kansasii [4]): 16 µM (≈ 7.62 µg/mL)
MIC99 [5]: 16 µM (≈ 7.62 µg/mL)
MIC99 (Mycobacterium kansasii [6]): 32 µM (≈ 15.2 µg/mL)
MIC99 (Mycobacterium kansasii [7]): 16 µM (≈ 7.62 µg/mL)
MIC99 (Mycobacterium kansasii [8]): 16 µM (≈ 7.62 µg/mL)
MIC99 (Mycobacterium avium [9]): 250 µM (≈ 119 µg/mL)
IC50 (HepG2): > 30 µM
viability at 48 h, 30 µM [10]: 79%
MIC99 [1]: 16 µM (≈ 7.62 µg/mL)
viability at 48 h, 30 µM [11]: 67%
MIC99 (Mycobacterium kansasii [12]): 16 µM (≈ 7.62 µg/mL)
IC50 (A-431): > 30 µM
MIC99 (Mycobacterium kansasii [13]): 16 µM (≈ 7.62 µg/mL)
MIC99 [14]: 16 µM (≈ 7.62 µg/mL)

CCCCCCn1c(SCc2ccccc2)nnc1-c1cc([N+](=O)[O-])cc([N+](=O)[O-])c1
MIC99 (Mycobacterium avium [2]): 250 µM (≈ 110 µg/mL)
MIC99 (Mycobacterium kansasii [4]): 1 µM (≈ 0.442 µg/mL)
MIC99 [5]: 1 µM (≈ 0.442 µg/mL)
Activity (Lichtheimia corymbifera): inactive
MIC99 (Mycobacterium kansasii [6]): 1 µM (≈ 0.442 µg/mL)
MIC99 (Mycobacterium kansasii [7]): 1 µM (≈ 0.442 µg/mL)
Activity (Staphylococcus aureus [15]): inactive
Activity (Candida albicans): inactive
MIC99 (Mycobacterium kansasii [8]): 1 µM (≈ 0.442 µg/mL)
Activity (Escherichia coli): inactive
MIC99 (Mycobacterium avium [9]): 250 µM (≈ 110 µg/mL)
Activity (Aspergillus flavus): inactive
Activity (Staphylococcus aureus [16]): inactive
Activity (Enterococcus faecalis): inactive
IC50 (HepG2): > 30 µM
viability at 48 h, 30 µM [10]: 102%
viability at 48 h, 30 µM [11]: 98%
MIC99 (Mycobacterium kansasii [12]): 1 µM (≈ 0.442 µg/mL)
IC50 (A-431): > 30 µM
Activity (Candida tropicalis): inactive
Activity (Candida parapsilosis): inactive
Activity (Pseudomonas aeruginosa): inactive
MIC99 (Mycobacterium kansasii [13]): 1 µM (≈ 0.442 µg/mL)
MIC99 [14]: 1 µM (≈ 0.442 µg/mL)
Activity (Serratia marcescens): inactive
Activity [17]: inactive
Activity (Pichia kudriavzevii): inactive
Activity [18]: inactive
Activity (Klebsiella pneumoniae): inactive
Activity (Aspergillus fumigatus): inactive

NCC[C@H](O)C(=O)N[C@@H]1C[C@H](N)[C@@H](O[C@H]2O[C@H](CN)[C@@H](O)[C@H](O)[C@H]2O)[C@H](O)[C@H]1O[C@H]1O[C@H](CO)[C@@H](O)[C@H](N)[C@H]1O [AMIKACIN]
MIC99 [1]: > 32 µM
